Most compounds without a hit are left out; they make up all but 2.3% or so of the library.
ZTA DNA inh: counter-screen for EBNA-1 inhibitors: inhibitors of Epstein-Barr virus ZTA; P03206; ZTA-DNA binding, fluorescence polarization; inhibition, % at 11 µM; actives 0.15% (n = 320,000); in the data active = inhibition above about 33%
HCV core dimer: inhibitors of HCV core protein dimerization, primary screen, biochemical, TR-FRET, high-throughput. actives 0.33% (n = 300,000). inhibition, % at 5 µM. TR-FRET GST/Flag-core106 dimerization, 1536-well;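 active = inhibition above the mean of all tested compounds plus 3 SD, set per screening campaign, cut at about 45% in these data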
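System: GST/Flag-tagged HCV core106 proteins. Incubation: compound-protein-antibody incubation 4 h at 22.5 °C. Technique: HTRF with 340 nm excitation, 617/671 nm emission. Medium: KF-containing HEPES buffer, pH 7.45, DTT, CHAPS, BSA. Read-out: inhibition (%) from 671 over 617 nm ratio. Also added: Eu(K)-anti-GST 90 ng/mL plus XL665-anti-Flag 1 µg/mL.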
NS3 helicase inh: inhibitors of HCV NS3 helicase, primary screen, biochemical, Cy5 molecular beacon fluorescence | AID 1800, 2009 | actives 0.56% (n = 290,000) | Hepatitis C virus NS3 helicase | NS3 helicase DNA unwinding | inhibition, % at 10.9 µM;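 active = inhibition above the mean of all tested compounds plus 3 SD, set per campaign, cut at about 35% in these data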;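 note: 0% = DMSO wells and 100% = thioflavine S control wells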
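test system = hepatitis C virus NS3 helicase domain fragment enzyme | reagent = annealed dual-labelled DNA beacon duplex, ATP-started | times = 1 h at 25 °C | detection = Cy5 fluorescence, 0 and 60 min reads | read-out basis = percent inhibition from t60/t0 fluorescence ratio | control set = DMSO and thioflavine S | replication = one well per compound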
EBV gp42 block: Epstein-Barr virus gp42 inhibitors, primary screen, biochemical, uHTS, fluorescence polarization | actives 0.42% (n = 220,000) | inhibition, % (tested at 21.74 µM) | Fluorescence polarization binding assay, mP read-out | Glycoprotein 42 (Epstein-Barr virus (strain AG876)), Q1HVG2; in the data active = inhibition above about 50%
EBNA-1 inhibitor: EBNA-1 DNA-binding inhibitors, primary screen, biochemical, fluorescence polarization | inhibition, % at 14.8 µM | actives 0.34% (n = 300,000) | AID 1950, 2009; in the data active = inhibition above about 28%
GPR7 antagonist: GPR7 receptor antagonists, primary screen, cell-based, fluorescence, single concentration; actives 1.1% (n = 290,000); inhibition, % at 4.4 µM; GPR7-expressing cells, fluorescence antagonist assay; AID 1861, 2009; Neuropeptides B/W receptor type 1 (Homo sapiens), P48145; in the data active = inhibition above about 16%, passing the limit was not always enough;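 note: cells stimulated with the agonist NPW; 0% = agonist with vehicle and 100% = vehicle without agonist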
Target sequence (P48145 whole entry, looked up): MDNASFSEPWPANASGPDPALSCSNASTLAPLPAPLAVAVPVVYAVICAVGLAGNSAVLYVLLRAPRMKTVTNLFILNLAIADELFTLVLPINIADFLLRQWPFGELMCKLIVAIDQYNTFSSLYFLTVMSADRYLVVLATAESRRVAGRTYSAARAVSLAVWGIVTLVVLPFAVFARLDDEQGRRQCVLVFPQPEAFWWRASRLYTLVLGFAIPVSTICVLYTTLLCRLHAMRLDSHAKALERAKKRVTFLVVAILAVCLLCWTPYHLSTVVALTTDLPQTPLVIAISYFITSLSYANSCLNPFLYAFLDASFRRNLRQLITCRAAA
Starred values were filed as active, the others as inactive; x = no result shown.

SMILES	ZTA DNA inh	HCV core dimer	NS3 helicase inh	EBV gp42 block	EBNA-1 inhibitor	GPR7 antagonist
O=[N+]([O-])c1ccccc1/C=C/C=N/n1c(-c2ccc(Cl)cc2)n[nH]c1=S	17	83*	10	86*	8	14
Cc1ccc(CNc2ncnc(N)c2[N+](=O)[O-])cc1	-8	-4	-7	-5	-6	-10
CCOCCCNc1nc2c(C)cccn2c(=O)c1/C=C1\SC(=S)N(C(C)CC)C1=O (centres undefined)	11	4	3	133*	9	-7
Nc1ccc(N2CCCCC2)c2nonc12	57*	4	2	-8	-14	-2
CCc1cccc2c1NC1(CCCC1)CC2C (centres undefined)	4	-4	6	-14	-2	-2
O=C1CC(N2CCN(c3ccc(F)cc3)CC2)C(=O)N1Cc1cccs1 (centres undefined)	3	2	-2	-12	10	-7
CCCC(c1nnnn1Cc1ccc(F)cc1)N1CCN(C2CCCCC2)CC1 (centres undefined)	14	-3	-11	-20	1	33*
COc1ccc(-c2cc(C(F)(F)F)c3c(n2)sc2c(O)cc(=O)[nH]c23)c(OC)c1	-18	48*	34	68*	-12	2
COc1ccc(OCC(O)CNC2CCCC2)cc1 (centres undefined)	x	x	6	x	x	-18
Cc1nc(N2N=C(c3ccc(Cl)cc3)CC2c2ccco2)sc1C(=O)N(C)C (centres undefined)	-3	10	6	-3	2	-17
CC(C)Oc1ccc(NC(=O)CCC(=O)O)cc1	-9	-2	6	78*	7	-9
O=C(COC(=O)c1ccc(NS(=O)(=O)c2cccs2)cc1)NCc1ccco1	-1	72*	29	67*	7	-3
Cc1ccc(OC(C)C(=O)N=Nc2c(O)[nH]c3ccc([N+](=O)[O-])cc23)cc1 (centres undefined)	-13	-15	3	-3	-8	-7
Cc1ccc(OCCn2c(C3CC(=O)N(Cc4ccccc4)C3)nc3ccccc32)cc1 (centres undefined)	-1	18	-7	73*	-3	11
C=CCNC(=O)CN(c1cc(Cl)ccc1OC)S(=O)(=O)c1ccc(C)c([N+](=O)[O-])c1	-4	1	5	-11	-1	6
O=C(CC12CC3CC(CC(C3)C1)C2)NC1CC1	-4	-5	x	x	5	x
Cc1ccccc1NC(=O)c1ccc(NC(=O)C2CC(=O)OC23CCCCC3)cc1 (centres undefined)	x	x	18	-3	x	1
COc1ccc(NC(=O)NC(=O)c2cc(OCC(F)(F)F)ccc2OCC(F)(F)F)cc1	8	-3	-4	74*	0	-2
COc1ccccc1-c1cc(C(=O)Nc2sc3c(c2C#N)CCC(C)C3)c2ccccc2n1 (centres undefined)	12	47*	2	-40	-3	-4
CC12CCC(=O)N1C(C(=O)Nc1nc3ccccc3s1)CS2 (centres undefined)	5	x	x	x	x	x
CCc1ccc(-c2nc(CN3CCC(C(=O)N4CCN(c5ccccc5)CC4)CC3)c(C)o2)cc1	6	-1	-54	0	11	23*
O=c1c2ccccc2nc(-c2ccc(Cl)cc2)n1C1CCS(=O)(=O)C1 (centres undefined)	-4	-1	-2	x	-3	5
CCOC(=O)CNC(=S)SC	-9	0	-8	-6	5	-16
Cc1ccc(C(=O)NN2C(=O)/C(=C/c3cn(C)c4ccccc34)SC2=S)cc1	8	3	15	130*	-1	-2
COc1cccc(CCNC(=O)c2ccc(OC)c(OC3CCN(C(C)C)CC3)c2)c1	3	0	3	x	7	-8
COc1ccccc1C(CC(=O)Nc1ccc(C)c(C)c1)c1ccc(OC(C)C)cc1 (centres undefined)	11	5	0	-7	2	-6

Compound activity: PubChem BioAssay, several laboratories
